Reference: ChEMBL document CHEMBL1155143, “Interaction of the GraRS two-component system with the VraFG ABC transporter to support vancomycin-intermediate resistance in Staphylococcus aureus” (2007)
≈ marks a conversion by molar mass, not a printed value. Calls of active or inactive are those of the source. No cut-off for these calls is given here.

Legend:
Staphylococcus aureus [1] = assay: Antimicrobial activity against wild type vancomycin-intermediate resistant Staphylococcus aureus Mu50 by microdilution assay; assay type: functional
Procedure, shortened: (§1)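 Standardized CLSI broth microdilution was run in CSMHB with 10^5 CFU/ml inoculum and scored at 48 h. Values are medians of at least three independent experiments. Daptomycin MICs for Mu50 strains were read by Etest per the supplied protocol instead of microdilution.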

Staphylococcus aureus [2] = assay: Antimicrobial activity against vancomycin-intermediate resistant Staphylococcus aureus Mu50 graR mutant microdilution assay; assay type: functional; procedure, shortened: as §1
Staphylococcus aureus [3] = assay: Antimicrobial activity against vancomycin-intermediate resistant Staphylococcus aureus Mu50 vraG mutant microdilution assay; assay type: functional; procedure, shortened: as §1
Staphylococcus aureus [4] = assay: Antimicrobial activity against methicillin-resistant Staphylococcus aureus COL graR mutant assessed as hypersensitivity at 1 ug/ml; assay type: functional, organism-based
Procedure, shortened: (§2)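 Overnight CSMHB cultures (Mueller-Hinton broth with 25 μg/ml Ca2+ and 12.5 μg/ml Mg2+) were adjusted to A650 1.1 (~10^9 CFU/ml). They were diluted 200 μl per 7 ml CSMHB with or without 1 μg/ml vancomycin, and growth curves were plotted as A650 over time. Plasmid-carrying strains received 10 μg/ml chloramphenicol.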

Staphylococcus aureus [5] = assay: Antimicrobial activity against methicillin-resistant Staphylococcus aureus COL assessed as hypersensitivity at 1 ug/ml; assay type: functional, organism-based; procedure, shortened: as §2
Staphylococcus aureus [6] = assay: Antimicrobial activity against methicillin-resistant Staphylococcus aureus sacol1355 mutant assessed as hypersensitivity at 1 ug/ml; assay type: functional, organism-based; procedure, shortened: as §2
Staphylococcus aureus [7] = assay: Antimicrobial activity against methicillin-resistant Staphylococcus aureus sacol2358 mutant assessed as hypersensitivity at 1 ug/ml; assay type: functional, organism-based; procedure, shortened: as §2
Staphylococcus aureus [8] = assay: Antimicrobial activity against wild type methicillin-resistant Staphylococcus aureus COL expressing pEPSA5graRS1 plasmid by microdilution assay
Staphylococcus aureus [9] = assay: Antimicrobial activity against wild type vancomycin-intermediate resistant Staphylococcus aureus Mu50 expressing pEPSA5 plasmid by microdilution assay
Staphylococcus aureus [10] = assay: Antimicrobial activity against wild type vancomycin-intermediate resistant Staphylococcus aureus Mu50 expressing pEPSA5graRS1 plasmid by microdilution assay
Staphylococcus aureus [11] = assay: Antimicrobial activity against wild type vancomycin-intermediate resistant Staphylococcus aureus Mu50 expressing pEPSA5graFG1 plasmid by microdilution assay
Staphylococcus aureus [12] = assay: Antimicrobial activity against wild type vancomycin-intermediate resistant Staphylococcus aureus Mu50 expressing pEPSA5graRS2 plasmid by microdilution assay
Staphylococcus aureus [13] = assay: Antimicrobial activity against vancomycin-intermediate resistant Staphylococcus aureus Mu50 vraG mutant expressing pEPSA5graRS1 plasmid by microdilution assay
Staphylococcus aureus [14] = assay: Antimicrobial activity against methicillin-resistant Staphylococcus aureus sacol2646 mutant assessed as hypersensitivity at 1 ug/ml; assay type: functional, organism-based; procedure, shortened: as §2
Staphylococcus aureus [15] = assay: Antimicrobial activity against wild type methicillin-resistant Staphylococcus aureus COL by microdilution assay; assay type: functional, organism-based; procedure, shortened: as §1
Staphylococcus aureus [16] = assay: Antimicrobial activity against methicillin-resistant Staphylococcus aureus COL graR mutant by microdilution assay; assay type: functional, organism-based; procedure, shortened: as §1
Staphylococcus aureus [17] = assay: Antimicrobial activity against methicillin-resistant Staphylococcus aureus COL graS mutant by microdilution assay; assay type: functional, organism-based; procedure, shortened: as §1
Staphylococcus aureus [18] = assay: Antimicrobial activity against methicillin-resistant Staphylococcus aureus COL vraG mutant by microdilution assay; assay type: functional, organism-based; procedure, shortened: as §1
Staphylococcus aureus [19] = assay: Antimicrobial activity against wild type methicillin-resistant Staphylococcus aureus COL expressing pEPSA5 plasmid by microdilution assay; assay type: functional, organism-based
Procedure, shortened: (§3)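 CLSI broth microdilution was run in CSMHB with 10^5 CFU/ml for strains carrying pEPSA5-based plasmids. Chloramphenicol 10 μg/ml maintained the plasmid, and growth was scored at 72 h. Media were used with or without 0.5% xylose or glucose. MIC is the median over all conditions from three independent experiments.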

Staphylococcus aureus [20] = assay: Antimicrobial activity against wild type methicillin-resistant Staphylococcus aureus COL expressing pEPSA5graRS2 plasmid by microdilution assay; assay type: functional, organism-based; procedure, shortened: as §3
Staphylococcus aureus [21] = assay: Antimicrobial activity against wild type methicillin-resistant Staphylococcus aureus COL expressing pEPSA5vraFG2 plasmid by microdilution assay; assay type: functional, organism-based; procedure, shortened: as §3
Staphylococcus aureus [22] = assay: Antimicrobial activity against wild type methicillin-resistant Staphylococcus aureus COL expressing pEPSA5vraFG1 plasmid by microdilution assay; assay type: functional, organism-based; procedure, shortened: as §3
Staphylococcus aureus [23] = assay: Antimicrobial activity against wild type methicillin-susceptible Staphylococcus aureus RN6390 by microdilution assay; assay type: functional, organism-based; procedure, shortened: as §1
Staphylococcus aureus [24] = assay: Antimicrobial activity against methicillin-susceptible Staphylococcus aureus RN6390 graR by microdilution assay; assay type: functional, organism-based; procedure, shortened: as §1
Staphylococcus aureus [25] = assay: Antimicrobial activity against methicillin-susceptible Staphylococcus aureus RN6390 vraG by microdilution assay; assay type: functional, organism-based; procedure, shortened: as §1
Staphylococcus aureus [26] = assay: Antimicrobial activity against methicillin-susceptible Staphylococcus aureus RN6390 graS by microdilution assay; assay type: functional, organism-based; procedure, shortened: as §1
Staphylococcus aureus [27] = settings: COL

| Compound | MIC (Staphylococcus aureus [1]) [µg/mL] | MIC (Staphylococcus aureus [2]) [µg/mL] | MIC (Staphylococcus aureus [3]) [µg/mL] | also measured |
| --- | --- | --- | --- | --- |
| CCCCCCCCCC(=O)N[C@@H](Cc1c[nH]c2ccccc12)C(=O)N[C@H](CC(N)=O)C(=O)N[C@@H](CC(=O)O)C(=O)N[C@@H]1C(=O)NCC(=O)N[C@@H](CCCN)C(=O)N[C@@H](CC(=O)O)C(=O)N[C@H](C)C(=O)N[C@@H](CC(=O)O)C(=O)NCC(=O)N[C@H](CO)C(=O)N[C@@H]([C@H](C)CC(=O)O)C(=O)N[C@@H](CC(=O)c2ccccc2N)C(=O)O[C@@H]1C | 2 (≈ 1.23 µM) | 1 (≈ 0.617 µM) | 2 (≈ 1.23 µM) |  |
| O=C(N[C@H](CO)[C@H](O)c1ccc([N+](=O)[O-])cc1)C(Cl)Cl [CHLORAMPHENICOL] | 8 (≈ 24.8 µM) | 8 (≈ 24.8 µM) | 8 (≈ 24.8 µM) |  |
| O=C(O)c1cn(C2CC2)c2cc(N3CCNCC3)c(F)cc2c1=O [CIPROFLOXACIN] | 32 (≈ 96.6 µM) | 64 (≈ 193 µM) | 64 (≈ 193 µM) |  |
| N[C@@H]1CONC1=O [CYCLOSERINE] | 128 (≈ 1250 µM) | 64 (≈ 627 µM) | 64 (≈ 627 µM) |  |
| CC[C@H]1OC(=O)[C@H](C)[C@@H](O[C@H]2C[C@@](C)(OC)[C@@H](O)[C@H](C)O2)[C@H](C)[C@@H](O[C@@H]2O[C@H](C)C[C@H](N(C)C)[C@H]2O)[C@](C)(O)C[C@@H](C)C(=O)[C@H](C)[C@@H](O)[C@]1(C)O [ERYTHROMYCIN] | ≥ 2050 | 1020 (≈ 1400 µM) | ≥ 2050 |  |
| C[C@@H]1O[C@@H]1P(=O)(O)O [FOSFOMYCIN] | 1020 (≈ 7420 µM) | 1020 (≈ 7420 µM) | 1020 (≈ 7420 µM) |  |
| CC[C@H](C)[C@@H]1NC(=O)[C@H](CO)NC(=O)[C@@H]2CCCN2C(=O)[C@H](C)NC(=O)CNC(=O)[C@H](CC(C)C)NC(=O)[C@H](CCCCN)N[C@H](CCCCN)NC(=O)[C@H](CCSC)NC(=O)[C@H](CCCNC(=N)N)NC(=O)[C@H](Cc2c[nH]c3ccccc23)NC(=O)[C@H](CCC(N)=O)NC(=O)[C@H](Cc2c[nH]c3ccccc23)NC(=O)[C@H](CCCNC(=N)N)NC(=O)[C@H](CCCNC(=N)N)NC(=O)[C@@H](NC(=O)[C@H](CCCCN)NC(=O)[C@@H](N)Cc2ccccc2)CSSC[C@@H](C(=O)N[C@H](C(=O)N[C@@H](CCCNC(=N)N)C(=O)N[C@@H](C)C(=O)N[C@@H](Cc2ccccc2)C(=O)O)C(C)C)NC(=O)[C@H]([C@@H](C)O)NC1=O [LACTOFERRICIN] | ≥ 512 | ≥ 512 | ≥ 512 |  |
| C/C(=C\C(=O)OCCCCCCCCC(=O)O)C[C@@H]1OC[C@H](C[C@@H]2O[C@H]2[C@@H](C)[C@H](C)O)[C@@H](O)[C@H]1O [MUPIROCIN] | 0.25 (≈ 0.499 µM) | 0.25 (≈ 0.499 µM) | 0.25 (≈ 0.499 µM) |  |
| CO[C@@H]1[C@@H](OC(N)=O)[C@@H](O)[C@H](Oc2ccc3c(O)c(NC(=O)c4ccc(O)c(CC=C(C)C)c4)c(=O)oc3c2C)OC1(C)C [NOVOBIOCIN] | 0.125 (≈ 0.204 µM) | 0.25 (≈ 0.408 µM) | 0.125 (≈ 0.204 µM) |  |
| Cc1onc(-c2ccccc2)c1C(=O)N[C@@H]1C(=O)N2[C@@H]1SC(C)(C)[C@@H]2C(=O)O [OXACILLIN] | 512 (≈ 1280 µM) | 256 (≈ 638 µM) | 1020 (≈ 2550 µM) |  |
| CO[C@H]1/C=C/O[C@@]2(C)Oc3c(C)c(O)c4c(O)c(c(/C=N/N5CCN(C)CC5)c(O)c4c3C2=O)NC(=O)/C(C)=C\C=C\[C@H](C)[C@H](O)[C@@H](C)[C@@H](O)[C@@H](C)[C@H](OC(C)=O)[C@@H]1C [RIFAMPIN] | 1020 (≈ 1240 µM) | 1020 (≈ 1240 µM) | 1020 (≈ 1240 µM) |  |
| CN(C)[C@@H]1C(O)=C(C(N)=O)C(=O)[C@@]2(O)C(O)=C3C(=O)c4c(O)cccc4[C@@](C)(O)[C@H]3C[C@@H]12 [TETRACYCLINE] | 64 (≈ 144 µM) | 128 (≈ 288 µM) | 64 (≈ 144 µM) |  |
| NC[C@H]1O[C@H](O[C@H]2[C@H](O)[C@@H](O[C@H]3O[C@H](CO)[C@@H](O)[C@H](N)[C@H]3O)[C@H](N)C[C@@H]2N)[C@H](N)C[C@@H]1O [TOBRAMYCIN] | ≥ 2050 | ≥ 2050 | ≥ 2050 |  |
| COc1cc(Cc2cnc(N)nc2N)cc(OC)c1OC [TRIMETHOPRIM] | 4 (≈ 13.8 µM) | 2 (≈ 6.89 µM) | 4 (≈ 13.8 µM) |  |
| CN[C@H](CC(C)C)C(=O)N[C@H]1C(=O)N[C@@H](CC(N)=O)C(=O)N[C@H]2C(=O)N[C@H]3C(=O)N[C@H](C(=O)N[C@H](C(=O)O)c4cc(O)cc(O)c4-c4cc3ccc4O)[C@H](O)c3ccc(c(Cl)c3)Oc3cc2cc(c3O[C@@H]2O[C@H](CO)[C@@H](O)[C@H](O)[C@H]2O[C@H]2C[C@](C)(N)[C@H](O)[C@H](C)O2)Oc2ccc(cc2Cl)[C@H]1O [VANCOMYCIN] | 8 (≈ 5.52 µM) |  |  | Activity (Staphylococcus aureus [4]): Active; Activity (Staphylococcus aureus [5]): inactive; Activity (Staphylococcus aureus [6]): inactive; Activity (Staphylococcus aureus [7]): inactive; MIC (Staphylococcus aureus [8]): 8 µg/mL (≈ 5.52 µM); MIC (Staphylococcus aureus [9]): 8 µg/mL (≈ 5.52 µM); MIC (Staphylococcus aureus [10]): 8 µg/mL (≈ 5.52 µM); MIC (Staphylococcus aureus [11]): 8 µg/mL (≈ 5.52 µM); MIC (Staphylococcus aureus [12]): 8 µg/mL (≈ 5.52 µM); MIC (Staphylococcus aureus [13]): 8 µg/mL (≈ 5.52 µM); Activity (Staphylococcus aureus [14]): inactive |
| POLYMYXIN B | 128 | 16 | 16 | MIC (Staphylococcus aureus [15]): 64 µg/mL; MIC (Staphylococcus aureus [16]): 8 µg/mL; MIC (Staphylococcus aureus [17]): 8 µg/mL; MIC (Staphylococcus aureus [18]): 8 µg/mL; MIC (Staphylococcus aureus [19]): 64 µg/mL; MIC (Staphylococcus aureus [20]): 64 µg/mL; MIC (Staphylococcus aureus [21]): 64 µg/mL; MIC (Staphylococcus aureus [22]): 64 µg/mL; MIC (Staphylococcus aureus [23]): 32 µg/mL; MIC (Staphylococcus aureus [24]): 4 µg/mL; MIC (Staphylococcus aureus [25]): 4 µg/mL; MIC (Staphylococcus aureus [26]): 4 µg/mL; MIC (Staphylococcus aureus [27]): 128 µg/mL |
